The source of these data is ChEMBL document CHEMBL2346555, “Efficacious cyclic N-acyl O-amino phenol duocarmycin prodrugs” (J Med Chem, 2013).

Series [1] in a line: Stability of the compound in THF at 23 degC after 5 days in presence of NaHCO3. It is filed as physicochemical. The following applies: 120 h.
Series [2] can be described thus: Stability of the compound in MeOH at 23 degC after 5 days in presence of NaHCO3. It is filed as physicochemical. The following applies: 120 h.
The next series relates to L1210. Briefly: Cytotoxicity against mouse L1210 cells assessed as growth inhibition after 72 hrs by phosphatase assay. It is filed as functional, cell-based. The following applies: Mus musculus, L1210, 72 h. Put shortly:
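L1210 mouse leukemia cells were seeded at 30,000 cells/mL in DMEM with 10% FBS and grown 24 h at 37 °C, 5% CO2. DMSO dilutions were then added at six concentrations between 0–100 or 0–1000 nM, in duplicate, for 72 h. Read-out: phosphatase substrate in 0.1 M NaOAc pH 5.5 with 0.1% Triton X-100, 5 min at 37 °C, stopped with NaOH, A405. IC50 is the average of ≥4 determinations.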

Series [3] can be described thus: Stability of the compound in DMF/H2O at 23 degC after 5 days in presence of NaHCO3. It is filed as physicochemical. The following applies: 120 h.
Series [4] in a line: Half life of the compound in HCl/EtOAc at 23 degC. Format: physicochemical.
A short description of series [5]: Drug degradation in MeOH at 254 nM after 24 hrs by LC-MS analysis in presence of NaHCO3 and BnNH2. Format: physicochemical. The following applies: MeOH with NaHCO3 and BnNH2; read-out: Drug degradation.
The nature of series [6]: Drug degradation in THF at 254 nM after 24 hrs by LC-MS analysis in presence of NaHCO3 and BnNH2. Format: physicochemical. The settings on record: THF with NaHCO3 and BnNH2; read-out: Drug degradation.
Series [7] can be described thus: Drug degradation in THF at 254 nM after 48 hrs by LC-MS analysis in presence of NaHCO3 and BnNH2. The following applies: THF with NaHCO3 and BnNH2; read-out: Drug degradation. Format: physicochemical.
Series [8] is described as follows: Drug degradation in MeOH at 254 nM after 24 hrs by LC-MS analysis in presence of NaHCO3 and BnSH. It is filed as physicochemical. The settings on record: MeOH with NaHCO3 and BnSH; read-out: Drug degradation.
Series [9] can be described thus: Half life of the compound in MeOH at 23 degC in presence of NaHCO3. Format: physicochemical. The settings on record: MeOH with NaHCO3.
The nature of series [10]: Stability of the compound in MeOH at 254 nM after 2 hrs by LC-MS analysis in presence of NaHCO3 and BnNH2. Format: physicochemical. The settings on record: 0.254 µM.
Series [11] can be described thus: Stability of the compound in THF at 254 nM under non basic condition in presence of BnSH. It is filed as physicochemical. The settings on record: 0.254 µM.
A short description of series [12]: Drug degradation in MeOH at 254 nM after 48 hrs by LC-MS analysis in presence of NaHCO3 and BnNH2. The settings on record: MeOH with NaHCO3 and BnNH2; read-out: Drug degradation. It is filed as physicochemical.
A short description of series [13]: Drug degradation in THF at 254 nM after 24 hrs by LC-MS analysis in presence of NaHCO3 and BnSH. The following applies: THF with NaHCO3 and BnSH; read-out: Drug degradation. Format: physicochemical.
A short description of series [14]: Drug degradation in THF at 254 nM after 2 hrs by LC-MS analysis in presence of NaHCO3 and BnNH2. It is filed as physicochemical. The settings on record: THF with NaHCO3 and BnNH2; read-out: Drug degradation.
Series [15] in a line: Drug degradation in MeOH at 254 nM after 48 hrs by LC-MS analysis in presence of NaHCO3 and BnSH. It is filed as physicochemical. The settings on record: MeOH with NaHCO3 and BnSH; read-out: Drug degradation.
The nature of series [16]: Drug degradation in THF at 254 nM after 2 hrs by LC-MS analysis in presence of NaHCO3 and BnSH. It is filed as physicochemical. The following applies: THF with NaHCO3 and BnSH; read-out: Drug degradation.
A short description of series [17]: Drug degradation in MeOH at 254 nM after 72 hrs by LC-MS analysis in presence of NaHCO3 and BnNH2. It is filed as physicochemical. The following applies: MeOH with NaHCO3 and BnNH2; read-out: Drug degradation.
A short description of series [18]: Drug degradation in THF at 254 nM after 72 hrs by LC-MS analysis in presence of NaHCO3 and BnNH2. It is filed as physicochemical. The following applies: THF with NaHCO3 and BnNH2; read-out: Drug degradation.
Series [19] is described as follows: Drug degradation in THF at 254 nM after 72 hrs by LC-MS analysis in presence of NaHCO3 and BnSH. The settings on record: THF with NaHCO3 and BnSH; read-out: Drug degradation. Format: physicochemical.
Series [20] is described as follows: Drug degradation in THF at 254 nM after 48 hrs by LC-MS analysis in presence of NaHCO3 and BnSH. Format: physicochemical. The settings on record: THF with NaHCO3 and BnSH; read-out: Drug degradation.
Series [21] in a line: Drug degradation in MeOH at 254 nM after 72 hrs by LC-MS analysis in presence of NaHCO3 and BnSH. It is filed as physicochemical. The settings on record: MeOH with NaHCO3 and BnSH; read-out: Drug degradation.
The nature of series [22]: Drug degradation in MeOH at 254 nM after 2 hrs by LC-MS analysis in presence of NaHCO3 and BnSH. It is filed as physicochemical. The following applies: MeOH with NaHCO3 and BnSH; read-out: Drug degradation.
Series [23] is described as follows: Stability of the compound in THF at 254 nM under non basic condition in presence of BnNH2. Format: physicochemical. The settings on record: 0.254 µM.

Structures are written as SMILES. pIC50: −log10 of the molar value.

As to `CN1Oc2cc3c(c4cccc(c24)C1=O)[C@H](CCl)CN3C(=O)OC(C)(C)C`, the Stability entry in [1], in series [2] and in [3] was “Stable” throughout. For the same compound, the pIC50 in the series on L1210 is 6.07. In series [4], this compound gave a half-life of 24 h.

For the compound `CC(C)(C)OC(=O)N1C[C@@H](CCl)c2c1cc1c3c(cccc23)C(=O)NO1`, the degraded at 24 h, 0.254 µM in [5] came to 9%; in series [6], 3%; in series [8], 58%; in [13], 33%. The degraded at 48 h, 0.254 µM in series [7] came out at 4%; in series [12] it was 15%; in series [15], 75%; in series [20], 39%. Also, the half-life in [9] is 70 h; in series [4], 2 h. For the same compound, the Stability entry in series [10], in series [11] and in series [23] was “Stable” throughout. Also, the degraded at 2 h in [14] stood at 2%. The figures for the degraded at 2 h, 0.254 µM in [16] and in series [22] were 28% and 33%, respectively. For the same compound, the degraded at 72 h, 0.254 µM is 16% in series [17], 3% in [18], 46% in series [19] and 83% in series [21]. The pIC50 with L1210 is 6.19.
